pEC50, pIC50: −log10 of the molar value. Values after ≈ are worked out from the molar mass of the structure shown. Active and inactive are the calls of the source. The calls are words filed in the database; no cut-off is given here.
Columns and labels:
[1] = Volume of distribution at steady state in iv dosed Sprague-Dawley rat; format: ADME, organism-based; conditions: in vivo, read-out: Vdss
Oryctolagus cuniculus [2] = organism: Oryctolagus cuniculus; experiment: Cardioprotective activity in New Zealand rabbit heart assessed as reversal of ATX-II induced late sodium current increase in QT interval by electrocardiographic analysis; format: functional
[3] = Volume of distribution at steady state in iv dosed cynomolgus monkey; format: ADME, organism-based, Macaca fascicularis; conditions: in vivo, read-out: Vdss
[4] = Half-life in iv dosed cynomolgus monkey; format: ADME, organism-based, Macaca fascicularis; conditions: in vivo
NaV1.5 = NaV1.5 (Homo sapiens, UniProt Q14524); experiment: Inhibition of human NaV1.5 expressed in HEK293 cells assessed as inhibition of peak sodium current measured at frequency 3 Hz at -20 mV resting membrane potential at 3 uM by electrophysiology assay relative to control; format: cell-based; conditions: HEK293 cells expressing human NaV1.5
[5] = Metabolic stability in dog microsomes assessed as half life; format: ADME, Canis lupus familiaris, Microsome
[6] = Volume of distribution at steady state in iv dosed Beagle dog; format: ADME, organism-based, Canis lupus familiaris; conditions: in vivo, read-out: Vdss
[7] = Metabolic stability in rat microsomes assessed as half life; format: ADME, Microsome
[8] = Intrinsic clearance in human hepatocytes; format: ADME, cell-based, Hepatocyte; conditions: read-out: CLH
How it was run: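 Clearance measured in pooled human hepatocytes with tritium-labelled compound.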

[9] = Clearance in iv dosed Beagle dog; format: ADME, organism-based, Canis lupus familiaris; conditions: in vivo
[10] = Oral bioavailability in Beagle dog; format: ADME, organism-based, Canis lupus familiaris; conditions: in vivo
Oryctolagus cuniculus [11] = organism: Oryctolagus cuniculus; experiment: Cardioprotective activity in rabbit model of LAD coronary artery occlusion-induced ischemia-reperfusion injury assessed as inhibition of ST segment elevation by measuring maximum efficacy incubated with compound for 30 mins followed by induction of ischemia for 15 mins and subsequent reperfusion for 15 mins by electrocardiographic analysis relative to ranolazine; format: functional; conditions: 0.5 h
[12] = Clearance in iv dosed cynomolgus monkey; format: ADME, organism-based, Macaca fascicularis; conditions: in vivo
[13] = Toxicity in New Zealand rabbit model of LAD coronary artery occlusion-induced ischemia-reperfusion injury assessed as effect on heart rate at 0.25 to 0.5 uM; parameters: species or system Oryctolagus cuniculus; conditions: in vivo, dose 0.25-0.5 µM
[14] = Permeability of compound across apical to basolateral side in human Caco-2 cells; format: ADME, cell-based; conditions: read-out: permeability
[15] = Inhibition of ATX-II induced late sodium current (unknown origin) by manual patch clamp method; parameters: species or system Homo sapiens
Oryctolagus cuniculus [16] = organism: Oryctolagus cuniculus; experiment: (§1) Cardioprotective activity in New Zealand rabbit model of LAD coronary artery occlusion-induced ischemia-reperfusion injury assessed as inhibition of ST segment elevation at 0.25 uM for 30 mins followed by induction of ischemia for 15 mins and subsequent reperfusion for 15 mins by electrocardiographic analysis; format: functional; parameters: scale not given: the % may be the effect or the level left; conditions: time 60 min, 1 h
Oryctolagus cuniculus [17] = organism: Oryctolagus cuniculus; experiment: Cardioprotective activity in rabbit model of left circumflex artery ligation-induced ischemia assessed as inhibition of VT-VF at 2.5 uM; format: functional, organism-based
[18] = Intrinsic clearance in Sprague-dawley rat hepatocytes; format: ADME, cell-based, Hepatocyte; conditions: read-out: CLH (converted)
[19] = molecular target: T1, Sodium channel protein type 8 subunit alpha (Homo sapiens, UniProt Q9UQD0); experiment: Inhibition of NaV1.6 (unknown origin) at 10 Hz frequency by whole cell manual patch clamp technique
T1 sequence (Q9UQD0 whole entry): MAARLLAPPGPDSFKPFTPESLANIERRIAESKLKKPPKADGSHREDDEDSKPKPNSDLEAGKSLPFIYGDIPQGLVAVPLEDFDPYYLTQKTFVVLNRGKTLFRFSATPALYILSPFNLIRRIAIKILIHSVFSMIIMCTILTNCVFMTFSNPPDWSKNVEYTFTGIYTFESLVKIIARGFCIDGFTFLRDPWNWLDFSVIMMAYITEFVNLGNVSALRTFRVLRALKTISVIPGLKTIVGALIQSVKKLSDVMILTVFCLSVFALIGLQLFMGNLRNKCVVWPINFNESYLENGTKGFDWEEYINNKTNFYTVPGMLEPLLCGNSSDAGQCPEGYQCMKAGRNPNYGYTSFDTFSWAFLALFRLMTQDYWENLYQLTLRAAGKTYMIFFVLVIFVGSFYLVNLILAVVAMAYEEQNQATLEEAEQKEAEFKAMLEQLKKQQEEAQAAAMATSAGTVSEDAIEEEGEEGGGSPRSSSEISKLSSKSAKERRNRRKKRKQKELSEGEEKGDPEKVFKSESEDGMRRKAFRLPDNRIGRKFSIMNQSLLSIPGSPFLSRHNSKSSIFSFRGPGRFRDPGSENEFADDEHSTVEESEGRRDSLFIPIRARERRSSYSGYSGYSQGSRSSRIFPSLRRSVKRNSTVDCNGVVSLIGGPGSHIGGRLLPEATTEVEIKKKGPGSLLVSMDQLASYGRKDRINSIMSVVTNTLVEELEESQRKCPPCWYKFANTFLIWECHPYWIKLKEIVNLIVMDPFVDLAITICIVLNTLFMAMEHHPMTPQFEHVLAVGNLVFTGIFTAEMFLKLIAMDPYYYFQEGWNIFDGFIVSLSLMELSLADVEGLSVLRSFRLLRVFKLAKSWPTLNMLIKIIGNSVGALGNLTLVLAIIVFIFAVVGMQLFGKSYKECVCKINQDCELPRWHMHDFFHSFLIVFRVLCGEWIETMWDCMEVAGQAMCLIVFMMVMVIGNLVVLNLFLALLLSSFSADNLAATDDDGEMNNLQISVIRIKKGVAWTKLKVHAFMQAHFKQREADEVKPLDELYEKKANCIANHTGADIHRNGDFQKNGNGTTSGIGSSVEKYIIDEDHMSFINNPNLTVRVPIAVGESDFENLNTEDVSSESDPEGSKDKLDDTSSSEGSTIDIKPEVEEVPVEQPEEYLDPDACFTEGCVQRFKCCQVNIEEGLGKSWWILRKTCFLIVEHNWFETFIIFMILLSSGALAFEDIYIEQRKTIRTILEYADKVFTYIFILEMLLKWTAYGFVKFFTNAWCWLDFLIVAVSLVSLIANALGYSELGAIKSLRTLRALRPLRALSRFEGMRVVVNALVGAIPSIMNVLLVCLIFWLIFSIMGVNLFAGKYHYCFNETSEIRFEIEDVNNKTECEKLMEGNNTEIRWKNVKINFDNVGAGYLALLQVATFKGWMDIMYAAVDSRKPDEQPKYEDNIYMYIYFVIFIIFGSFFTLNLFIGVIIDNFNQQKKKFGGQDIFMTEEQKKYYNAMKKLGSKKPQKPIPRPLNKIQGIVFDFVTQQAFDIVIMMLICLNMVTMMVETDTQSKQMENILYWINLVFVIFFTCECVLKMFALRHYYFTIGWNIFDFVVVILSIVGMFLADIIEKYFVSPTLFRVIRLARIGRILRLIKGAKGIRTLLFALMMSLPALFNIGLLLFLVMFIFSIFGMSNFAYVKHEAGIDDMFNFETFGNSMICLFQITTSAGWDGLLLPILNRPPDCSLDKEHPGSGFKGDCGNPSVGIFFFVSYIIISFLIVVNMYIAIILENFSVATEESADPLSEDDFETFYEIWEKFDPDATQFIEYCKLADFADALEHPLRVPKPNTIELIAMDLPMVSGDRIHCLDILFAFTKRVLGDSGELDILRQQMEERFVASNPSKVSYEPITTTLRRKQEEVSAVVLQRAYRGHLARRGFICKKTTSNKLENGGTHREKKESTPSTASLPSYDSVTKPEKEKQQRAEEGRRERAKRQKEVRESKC
How it was run: (§2)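 Whole-cell manual patch clamp on non-cardiac NaV1.x channels, run at room temperature. Series resistance was compensated 90% so the command potential was reached within microseconds.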

[20] = Clearance in iv dosed Sprague-Dawley rat; format: ADME, organism-based; conditions: in vivo
[21] = molecular target: T2, Sodium channel protein type 1 subunit alpha (Homo sapiens, UniProt P35498); experiment: Inhibition of peak NaV1.1 (unknown origin) at 10 uM at 10 Hz frequency by manual patch clamp technique
How it was run: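 Whole-cell manual patch clamp at room temperature, with series resistance compensated 90%.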

Oryctolagus cuniculus [22] = organism: Oryctolagus cuniculus; experiment: Cardioprotective activity in rabbit model of left circumflex artery ligation-induced ischemia assessed as inhibition of VT-VF by electrocardiographic analysis; format: functional, organism-based
[23] = Oral bioavailability in cynomolgus monkey; format: ADME, organism-based, Macaca fascicularis; conditions: in vivo
Homo sapiens = organism: Homo sapiens; experiment: Inhibition of L-type calcium channel (unknown origin)
Oryctolagus cuniculus [24] = organism: Oryctolagus cuniculus; experiment: Cardioprotective activity in New Zealand White rabbit heart assessed as reversal of ATX-II induced late sodium current prolongation in change in duration of monophasic action potential at 90 percent repolarization by electrocardiographic analysis relative to control; format: functional, tissue-based
[25] = Toxicity in New Zealand rabbit model of LAD coronary artery occlusion-induced ischemia-reperfusion injury assessed as effect on blood pressure at 0.25 to 0.5 uM; parameters: species or system Oryctolagus cuniculus; conditions: in vivo, dose 0.25-0.5 µM
[26] = Half-life in iv dosed Beagle dog; format: ADME, organism-based, Canis lupus familiaris; conditions: in vivo
[27] = Half-life in iv dosed Sprague-Dawley rat; format: ADME, organism-based; conditions: in vivo
[28] = Oral bioavailability in Sprague-Dawley rat; format: ADME, organism-based; conditions: in vivo
[29] = molecular target: T2, Sodium channel protein type 1 subunit alpha; experiment: Inhibition of NaV1.1 (unknown origin) at 10 Hz frequency by whole cell manual patch clamp technique; how it was run: as §2
[30] = Toxicity in dog assessed as adverse event at > 10 uM; parameters: species or system Canis lupus familiaris; conditions: in vivo
How it was run: (§3)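 Single ascending dose studies, with CNS-related adverse events monitored.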

[31] = molecular target: T3, Sodium channel protein type 4 subunit alpha (Homo sapiens, UniProt P35499); experiment: Inhibition of NaV1.4 (unknown origin) at 25 Hz frequency by whole cell manual patch clamp technique; how it was run: as §2
Oryctolagus cuniculus [32] = organism: Oryctolagus cuniculus; experiment: Cardioprotective activity in rabbit assessed as decrease in chemically-induced Torsades des Pointes at 2.5 uM by electrocardiographic analysis; format: functional; parameters: scale not given: the % may be the effect or the level left
Oryctolagus cuniculus [33] = experiment: Cardioprotective activity in rabbit model of left circumflex artery ligation-induced ischemia assessed as inhibition of VT-VF at 0.125 to 1.5 mg/kg by electrocardiographic analysis; format: functional, organism-based; conditions: dose 0.125-1.5 mg/kg
Oryctolagus cuniculus [34] = organism: Oryctolagus cuniculus; experiment: Cardioprotective activity in New Zealand White rabbit heart assessed as reversal of ATX-II induced late sodium current prolongation in change in duration of monophasic action potential at 90 percent repolarization at 1 uM by electrocardiographic analysis relative to control; format: functional
[35] = Solubility of compound in water; format: physicochemical
NaV1.1 = NaV1.1 (Homo sapiens, UniProt P35498); experiment: Inhibition of NaV1.1 (unknown origin) expressed in cells assessed as inhibition of peak INa current at 10 uM at 25 Hz frequency by whole-cell patch clamp method relative to control; format: cell-based; conditions: cells expressing NaV1.1; how it was run: as §2
[36] = Toxicity in rat assessed as adverse event at > 10 uM; conditions: in vivo; how it was run: as §3
Oryctolagus cuniculus [37] = organism: Oryctolagus cuniculus; experiment: as §1, with “500 nM” for “0.25 uM”; format: functional; conditions: 1 h, time 60 min
[38] = molecular target: Sodium channel protein type 10 subunit alpha (Homo sapiens, UniProt Q9Y5Y9); experiment: Inhibition of NaV1.8 (unknown origin) at 10 Hz frequency by whole cell manual patch clamp technique; how it was run: as §2
Oryctolagus cuniculus [39] = experiment: as §1, with “intravenously administered with compound” for “at 0.25 uM”; format: functional
[40] = molecular target: T4, Sodium channel protein type 3 subunit alpha (Homo sapiens, UniProt Q9NY46); experiment: Inhibition of NaV1.3 (unknown origin) at 10 Hz frequency by whole cell manual patch clamp technique; how it was run: as §2
T4 sequence (Q9NY46 whole entry): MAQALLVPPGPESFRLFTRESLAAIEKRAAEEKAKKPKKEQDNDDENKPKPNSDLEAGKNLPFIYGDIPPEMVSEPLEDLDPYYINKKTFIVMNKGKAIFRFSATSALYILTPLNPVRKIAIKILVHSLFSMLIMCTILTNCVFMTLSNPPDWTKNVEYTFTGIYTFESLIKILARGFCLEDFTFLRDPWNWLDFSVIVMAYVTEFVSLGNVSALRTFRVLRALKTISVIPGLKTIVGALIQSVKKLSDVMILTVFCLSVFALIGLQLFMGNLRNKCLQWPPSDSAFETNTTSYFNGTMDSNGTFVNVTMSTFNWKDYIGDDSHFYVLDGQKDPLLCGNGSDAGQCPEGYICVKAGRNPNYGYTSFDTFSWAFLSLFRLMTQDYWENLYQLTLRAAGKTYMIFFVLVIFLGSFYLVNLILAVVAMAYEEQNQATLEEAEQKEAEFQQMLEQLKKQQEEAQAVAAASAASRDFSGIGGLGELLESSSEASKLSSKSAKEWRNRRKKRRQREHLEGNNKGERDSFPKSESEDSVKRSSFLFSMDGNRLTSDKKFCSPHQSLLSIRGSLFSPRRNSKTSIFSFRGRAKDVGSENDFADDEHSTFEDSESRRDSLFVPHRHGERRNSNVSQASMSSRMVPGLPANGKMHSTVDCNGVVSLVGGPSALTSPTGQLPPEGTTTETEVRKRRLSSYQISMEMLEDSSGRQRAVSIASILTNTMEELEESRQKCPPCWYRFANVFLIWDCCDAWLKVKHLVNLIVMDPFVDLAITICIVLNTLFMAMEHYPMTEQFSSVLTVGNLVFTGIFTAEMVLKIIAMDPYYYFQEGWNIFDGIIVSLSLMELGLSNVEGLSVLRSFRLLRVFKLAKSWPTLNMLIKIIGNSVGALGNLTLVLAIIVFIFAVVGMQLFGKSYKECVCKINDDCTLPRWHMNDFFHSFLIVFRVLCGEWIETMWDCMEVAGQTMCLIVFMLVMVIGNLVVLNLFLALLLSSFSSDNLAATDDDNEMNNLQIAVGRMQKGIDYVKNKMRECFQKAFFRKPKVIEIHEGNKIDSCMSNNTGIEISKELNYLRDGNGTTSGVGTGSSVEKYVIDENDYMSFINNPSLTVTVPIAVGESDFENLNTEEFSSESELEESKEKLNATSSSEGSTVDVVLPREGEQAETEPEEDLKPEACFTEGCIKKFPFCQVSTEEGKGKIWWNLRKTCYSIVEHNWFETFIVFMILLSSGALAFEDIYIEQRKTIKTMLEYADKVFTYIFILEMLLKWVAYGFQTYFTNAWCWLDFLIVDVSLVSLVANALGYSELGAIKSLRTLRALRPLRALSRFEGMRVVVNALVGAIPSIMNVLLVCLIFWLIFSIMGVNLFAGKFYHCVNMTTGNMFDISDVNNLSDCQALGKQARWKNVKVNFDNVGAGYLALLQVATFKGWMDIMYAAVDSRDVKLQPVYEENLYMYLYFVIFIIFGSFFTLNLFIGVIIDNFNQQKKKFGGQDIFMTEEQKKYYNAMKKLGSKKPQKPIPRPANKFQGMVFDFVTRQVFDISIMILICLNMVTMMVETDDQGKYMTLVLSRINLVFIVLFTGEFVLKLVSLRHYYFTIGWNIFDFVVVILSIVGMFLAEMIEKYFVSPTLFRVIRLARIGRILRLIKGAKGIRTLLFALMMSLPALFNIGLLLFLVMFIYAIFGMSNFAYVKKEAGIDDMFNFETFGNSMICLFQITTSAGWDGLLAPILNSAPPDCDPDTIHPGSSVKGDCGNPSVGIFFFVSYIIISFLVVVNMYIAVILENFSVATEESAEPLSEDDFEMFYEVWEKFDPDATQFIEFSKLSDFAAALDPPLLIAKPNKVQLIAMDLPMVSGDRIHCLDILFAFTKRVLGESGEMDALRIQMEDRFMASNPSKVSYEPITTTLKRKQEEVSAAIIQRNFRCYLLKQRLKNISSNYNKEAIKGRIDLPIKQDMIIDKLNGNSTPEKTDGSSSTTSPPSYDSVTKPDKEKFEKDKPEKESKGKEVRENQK

[41] = Permeability of compound across basolateral to apical side in human Caco-2 cells; format: ADME, cell-based; conditions: read-out: permeability
[42] = molecular target: T3, Sodium channel protein type 4 subunit alpha; experiment: Inhibition of NaV1.4 (unknown origin) at 10 Hz frequency by whole cell manual patch clamp technique; how it was run: as §2
Oryctolagus cuniculus [43] = organism: Oryctolagus cuniculus; experiment: as §1, with “0.5” for “0.25”; format: functional; parameters: scale not given: the % may be the effect or the level left; conditions: time 60 min, 1 h
[44] = Metabolic stability in human microsomes assessed as half life; format: ADME, Microsome
[45] = Intrinsic clearance in Beagle dog hepatocytes; format: ADME, cell-based, Canis lupus familiaris, Hepatocyte; conditions: read-out: CLH (converted)
[46] = Intrinsic clearance in cynomolgus monkey hepatocytes; format: ADME, cell-based, Macaca fascicularis, Hepatocyte; conditions: read-out: CLH (converted)
[47] = molecular target: T1, Sodium channel protein type 8 subunit alpha; experiment: Inhibition of NaV1.6 (unknown origin) at 25 Hz frequency by whole cell manual patch clamp technique; how it was run: as §2
[48] = Toxicity in New Zealand rabbit model of LAD coronary artery occlusion-induced ischemia-reperfusion injury assessed as effect on ECG interval at 0.25 to 0.5 uM; parameters: species or system Oryctolagus cuniculus; conditions: in vivo, dose 0.25-0.5 µM
[49] = molecular target: T4, Sodium channel protein type 3 subunit alpha; experiment: Inhibition of NaV1.3 (unknown origin) at 25 Hz frequency by whole cell manual patch clamp technique; how it was run: as §2
[50] = Inhibition of late sodium current channel (unknown origin) at 25 Hz frequency by whole cell patch clamp technique; conditions: Homo sapiens
[51] = Inhibition of peak sodium current (unknown origin) by manual patch clamp method; parameters: species or system Homo sapiens

Vd [1]: 2.5 L/kg | Vd [3]: 1.5 L/kg | half-life [4]: 5 h | half-life [5]: 5.9 h | Vd [6]: 1.6 L/kg | half-life [7]: 3.33 h | CLint scaled [8]: < 0.25 mL/min/kg | clearance [9]: 0.7 mL/min/kg | bioavailability [10]: 100% | clearance [12]: 1.83 mL/min/kg | Papp A→B [14]: 34.6 ×10⁻⁶ cm/s | pIC50 [15]: 6.21 | CLint scaled [18]: 2.67 mL/min/kg | pIC50 [19]: 4.55 | clearance [20]: 2.33 mL/min/kg | inhibition (INH) [21]: Not Active | pEC50 (Oryctolagus cuniculus [22]): 5.77 | bioavailability [23]: 39% | inhibition (Homo sapiens): inactive | pIC50 (Oryctolagus cuniculus [24]): 6.15 | half-life [26]: 27.9 h | half-life [27]: 13 h | bioavailability [28]: 91% | pIC50 [29]: 4.02 | pIC50 [31]: 5.48 | solubility [35]: 24 µM (≈ 9.97 µg/mL) | inhibition at 10 µM (NaV1.1): 53% | pIC50 [38]: 4.73 | pIC50 [40]: 4.80 | Papp B→A [41]: 29 ×10⁻⁶ cm/s | pIC50 [42]: 4.89 | half-life [44]: 6.58 h | CLint scaled [45]: 1 mL/min/kg | CLint scaled [46]: 6 mL/min/kg | pIC50 [47]: 5.40 | pIC50 [49]: 5.46 | pIC50 [50]: 6.06 | pIC50 [51]: 4.29
Structure (SMILES): O=C1c2cc(-c3ccc(OC(F)(F)F)cc3)ccc2OCCN1Cc1ncccn1 [ELECLAZINE]
Activity (Oryctolagus cuniculus [2]): Active | inhibition at 3 µM (NaV1.5): 24% | Emax (Oryctolagus cuniculus [11]): 93% | Activity [13]: Non-Toxic | Activity (Oryctolagus cuniculus [16]): 55% | Activity (Oryctolagus cuniculus [17]): Active | Activity [25]: Non-Toxic | Activity [30]: Toxic | Activity (Oryctolagus cuniculus [32]): 100% | Activity (Oryctolagus cuniculus [33]): Active | Activity (Oryctolagus cuniculus [34]): 62% | Activity [36]: Toxic | inhibition in vivo at 0.5 µM (Oryctolagus cuniculus [37]): 93% | pEC50 (Oryctolagus cuniculus [39]): 6.72 | Activity (Oryctolagus cuniculus [39]; time 60.0 min): Dose-dependent effect | Activity (Oryctolagus cuniculus [43]): 93% | Activity [48]: Non-Toxic

Source: ChEMBL document CHEMBL4765231 (J Med Chem, 2016)
